According to paper PMC5474427 (EBioMedicine, 2016):

Key:
Phospho-b-Catenin (S675) = assay type: in vivo; conditions: A549 xenograft tumors, 2 h after final dose on day 20
In short: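 Xenograft tumors were harvested 2 h after the last dose, flash frozen and lysed in buffer with protease and phosphatase inhibitors. Protein was measured by BCA. Lysates from individual mice in each group were pooled so each tumor contributed equal total protein. Western blots were imaged on an infrared imager. Pools were run once, with no statistical testing.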

palmitoyl-β-tubulin = assay: Tubulin palmitoylation in NSCLC cell lines; assay type: cell-based; conditions: A549 cells, 20 μM for 18 h
palmitoyl-α-tubulin = assay: Tubulin palmitoylation in NSCLC cell lines; assay type: cell-based; conditions: A549 cells, 20 μM for 18 h
[1] = Phase I, solid tumors; ref Dean et al., 2016; cited from earlier work
[2] = test system: β-tubulin mRNA in 22Rv1 prostate tumor cells; assay: β-tubulin mRNA expression by RNA sequencing; assay type: cell-based; conditions: 22Rv1 cells, 48 h, 1 μM TVB-3166
[3] = test system: 22Rv1 prostate tumor cells; assay: Soft agar colony formation; assay type: cell-based
In short: (§1)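 Cells were plated in 0.35% agarose in IMDM with 10% FBS, 1% non-essential amino acids and 1% L-glutamine, containing a dose–response matrix of FASN inhibitor and paclitaxel. This layer sat over a 0.6% bacto-agar base in the same medium. A compound-containing liquid feeder layer was changed weekly. After 3–4 weeks, colonies were stained with 0.005% crystal violet and wells imaged.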

xenograft tumor models = assay: Xenograft tumor models, summary statements across models; assay type: in vivo, mice; conditions: three NSCLC studies (CALU6, A549, CTG-0165_P + 6)
In short: (§2)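 Mice with NSCLC cell-line (CALU-6, A549) or patient-derived tumors were randomized by tumor size and dosed once mean tumor size reached 150–200 mm3; ≥10 mice/group. FASN inhibitor 60 mg/kg by oral gavage once daily; paclitaxel 10 mg/kg iv every 4 days or docetaxel 8 or 6 mg/kg iv every 7 days. In combinations, FASN inhibitor was given 2 h before taxane. TGI is % tumor growth from treatment start, drug vs vehicle groups.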

[4] = test system: CALU6 non-small-cell lung tumor cells; assay: Soft agar colony formation; assay type: cell-based
In short: as §1

MRC-5 lung fibroblasts = assay type: cell-based; conditions: MRC-5 fibroblasts
[5] = test system: CALU6 NSCLC adenocarcinoma cell line xenograft; assay: CALU6 NSCLC xenograft tumor growth; assay type: in vivo, mice; conditions: CALU-6; TVB-3166 60 mg/kg oral once daily; paclitaxel 10 mg/kg iv every 4 days
In short: as §2

For `CC(=O)O[C@@]12CO[C@@H]1C[C@H](O)[C@@]1(C)C(=O)[C@H](O)C3=C(C)[C@@H](OC(=O)[C@H](O)[C@@H](NC(=O)OC(C)(C)C)c4ccccc4)C[C@@](O)([C@@H](OC(=O)c4ccccc4)[C@H]21)C3(C)C` [Docetaxel], the “inhibition of β-catenin S675 phosphorylation” value (Phospho-b-Catenin (S675)) was 25%.
With `CCCCCCCCCCCCCCC(Br)C(=O)O` (stereo not drawn) [2-Bromo-Palmitate, 2-bromopalmitate] the “decrease of palmitoyl-β-tubulin level” value (palmitoyl-β-tubulin) was 79% and the “decrease of palmitoyl-α-tubulin level” value (palmitoyl-α-tubulin) was 27%.
For `Cc1nnc(-c2cc(C(=O)N3CCC(c4ccc(C#N)cc4)CC3)c(C)cc2C2CCC2)[nH]1` [TVB-2640], the “oral bioavailability and pharmacokinetics” value [1] is listed as “excellent”.
In the case of `CC(=O)O[C@H]1C(=O)[C@@]2(C)[C@H]([C@H](OC(=O)c3ccccc3)[C@]3(O)C[C@H](OC(=O)[C@H](O)[C@@H](NC(=O)c4ccccc4)c4ccccc4)C(C)=C1C3(C)C)[C@]1(OC(C)=O)CO[C@@H]1C[C@@H]2O` [Paclitaxel], the “β-tubulin mRNA expression compared to DMSO” value [2] is reported as “no effect”, the “soft agar colony growth” value ([3]; 3 nM paclitaxel) is reported as “strong inhibition of colony growth” and the “soft agar colony growth” value ([3]; paclitaxel 0.3 or 1.0 nM) is reported as “did not affect colony size or number”. The “tumor growth inhibition, single agent” value (xenograft tumor models) was 48–63%, the “soft agar colony growth” value ([4]; 3 nM paclitaxel) was “strong inhibition of colony growth” and the “soft agar colony growth” value ([4]; paclitaxel 0.3 or 1.0 nM) was “did not affect colony size or number”. The “effect on microtubule organization in non-tumor cells” value (MRC-5 lung fibroblasts) was “very little effect” and the TGI vs. vehicle [5] was 63%.
